A short description of series [1]: Selectivity for human P2Y12 receptor over P2Y1.
For series [2], the target named is T1, P2Y purinoceptor 12 (Homo sapiens, UniProt Q9H244). Briefly: Ratio of compound IC50 to thienopyrimidine IC50 for P2Y12 receptor in human platelet rich plasma assessed as inhibition of ADP-induced platelet aggregation by light transmission aggregometry. The essentials: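 Human platelet-rich plasma was pre-incubated 5 min at 37 °C with compound across seven concentrations (10 down to 0.156). Aggregation was started with ADP (20, final) and followed by light transmission at 626 nm for 15 min at 37 °C. Duplicate concentration-response data were read at the 15-min end-point. IC50 was divided by the IC50 of the thienopyrimidine reference run on the same plate.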

Another series concerns the target CYP3A4 (Homo sapiens, UniProt P08684). Nature of the series: Inhibition of CYP3A4 at 3 uM after 30 mins. The series is classed as ADME. The essentials: (§1)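 Each CYP isoform assayed separately at a single 3 µM compound concentration in duplicate, with at least one isoform-specific positive control inhibitor. Incubation 30 min at 37 °C; end-point measurement gives percent inhibition.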

In series [3] the test system is Liver microsomes. Nature of the series: Metabolic stability in rat liver microsomes assessed as compound remaining. The series is classed as ADME, Microsome. The essentials:
(§2)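 Compounds incubated 30 min with human or rat liver microsomes; percent of parent compound remaining measured.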
Background: Liver microsomes are vesicles of endoplasmic reticulum, rich in cytochrome P450 enzymes.

In a further series the target is CYP2C9 (Homo sapiens, UniProt P11712). Nature of the series: Inhibition of CYP2C9 at 3 uM after 30 mins. Type of series: ADME. Put shortly: as §1
For series [4], the target named is T1, P2Y purinoceptor 12. Nature of the series: Binding affinity at human recombinant P2Y12 receptor expressed in CHO cells by radioligand binding assay. Type of series: cell-based. The essentials: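 Washed membranes from CHO cells transfected with synthetic human P2Y12 gene. Compounds as 7-point threefold dilutions, triplicate, 1 h at room temperature. Nonspecific binding defined with 300 nM 2-MeSADP. Filtered, washed with ice-cold Tris pH 7.4. Single-site fit; IC50 converted to Ki by Cheng–Prusoff, geometric mean of n≥2.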

Series [5] can be described thus: Selectivity for human P2Y12 receptor over P2Y13.
Series [6] relates to Liver microsomes. Briefly: Metabolic stability in human liver microsomes assessed as compound remaining. Type of series: ADME, Microsome. The essentials:
as §2

The target in series [7] is T1, P2Y purinoceptor 12. Nature of the series: Ratio of compound IC50 to AZD-6140 IC50 for P2Y12 receptor in human platelet rich plasma assessed as inhibition of ADP-induced platelet aggregation by light transmission aggregometry. Put shortly:
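Human platelet-rich plasma was pre-incubated 5 min at 37 °C with compound across seven concentrations (10 down to 0.156). Aggregation was started with ADP (20, final) and followed by light transmission at 626 nm for 15 min at 37 °C. Duplicate concentration-response data were read at the 15-min end-point. IC50 was divided by the IC50 of AZD-6140 run on the same plate.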

In another series the target is T2, CYP1A2 (Homo sapiens, UniProt P05177).
T2 sequence (P05177 whole entry): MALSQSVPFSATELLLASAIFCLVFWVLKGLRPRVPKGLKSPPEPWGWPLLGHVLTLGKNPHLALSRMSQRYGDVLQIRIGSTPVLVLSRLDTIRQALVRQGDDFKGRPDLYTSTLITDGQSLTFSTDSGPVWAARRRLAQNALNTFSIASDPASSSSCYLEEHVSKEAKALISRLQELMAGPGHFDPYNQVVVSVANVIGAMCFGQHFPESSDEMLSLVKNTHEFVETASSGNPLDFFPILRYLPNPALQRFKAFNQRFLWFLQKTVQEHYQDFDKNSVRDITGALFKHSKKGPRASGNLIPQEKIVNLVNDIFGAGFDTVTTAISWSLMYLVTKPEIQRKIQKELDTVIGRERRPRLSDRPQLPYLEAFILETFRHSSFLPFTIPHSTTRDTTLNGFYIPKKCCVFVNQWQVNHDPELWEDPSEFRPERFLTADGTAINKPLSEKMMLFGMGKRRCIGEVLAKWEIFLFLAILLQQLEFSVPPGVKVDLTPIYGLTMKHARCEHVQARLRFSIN
Nature of the series: Inhibition of CYP1A2 at 3 uM after 30 mins. The series is classed as ADME. The essentials:
as §1

For the next series, the target named is hERG (KCNH2) (Homo sapiens, UniProt Q12809). Briefly: Displacement of Cy3B-tagged N-desmethyl dofetilide from human ERG expressed in HEK cells at 10 uM after 120 mins. The series is classed as cell-based, HEK293. The following applies: HEK cells that express human ERG, probe Cy3B-tagged N-desmethyl dofetilide. Put shortly:
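Fluorescence polarization competition assay with HEK-hERG membrane homogenates and Cy3B-tagged N-desmethyl dofetilide tracer. Compound tested at a single 10 µM concentration, 120 min incubation, end-point read for percent inhibition.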

The target of another series is CYP2D6 (Homo sapiens, UniProt P10635). Briefly: Inhibition of CYP2D6 at 3 uM after 30 mins. Type of series: ADME. Put shortly: as §1
The nature of series [8]: Effective half life in Sprague-Dawley rat at 2 mg/kg, iv and 5 mg/kg, po. The series is classed as ADME, organism-based. The following applies: in vivo.
The nature of series [9]: Volume of distribution at steady state in Sprague-Dawley rat at 2 mg/kg, iv and 5 mg/kg, po. The following applies: in vivo, read-out: Vdss. The series is classed as ADME, organism-based.
A short description of series [10]: Clearance in Sprague-Dawley rat at 2 mg/kg, iv and 5 mg/kg, po. Type of series: ADME, organism-based. To be noted: in vivo.

Chain of CYP2C9 (P11712 whole entry): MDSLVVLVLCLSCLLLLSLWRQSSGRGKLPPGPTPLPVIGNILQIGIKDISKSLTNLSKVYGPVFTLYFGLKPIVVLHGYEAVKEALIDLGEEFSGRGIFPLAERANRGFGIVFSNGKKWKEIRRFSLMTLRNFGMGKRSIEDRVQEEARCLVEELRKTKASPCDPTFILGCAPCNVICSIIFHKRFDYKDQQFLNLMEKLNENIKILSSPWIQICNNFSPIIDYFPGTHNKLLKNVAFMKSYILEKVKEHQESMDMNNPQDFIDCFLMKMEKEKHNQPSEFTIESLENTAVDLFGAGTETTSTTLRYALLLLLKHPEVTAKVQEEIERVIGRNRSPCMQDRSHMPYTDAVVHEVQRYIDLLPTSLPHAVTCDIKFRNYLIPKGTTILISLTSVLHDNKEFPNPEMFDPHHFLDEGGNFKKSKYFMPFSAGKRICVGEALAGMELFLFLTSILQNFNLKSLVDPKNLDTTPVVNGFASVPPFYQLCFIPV
Chain of hERG (KCNH2) (Q12809 whole entry): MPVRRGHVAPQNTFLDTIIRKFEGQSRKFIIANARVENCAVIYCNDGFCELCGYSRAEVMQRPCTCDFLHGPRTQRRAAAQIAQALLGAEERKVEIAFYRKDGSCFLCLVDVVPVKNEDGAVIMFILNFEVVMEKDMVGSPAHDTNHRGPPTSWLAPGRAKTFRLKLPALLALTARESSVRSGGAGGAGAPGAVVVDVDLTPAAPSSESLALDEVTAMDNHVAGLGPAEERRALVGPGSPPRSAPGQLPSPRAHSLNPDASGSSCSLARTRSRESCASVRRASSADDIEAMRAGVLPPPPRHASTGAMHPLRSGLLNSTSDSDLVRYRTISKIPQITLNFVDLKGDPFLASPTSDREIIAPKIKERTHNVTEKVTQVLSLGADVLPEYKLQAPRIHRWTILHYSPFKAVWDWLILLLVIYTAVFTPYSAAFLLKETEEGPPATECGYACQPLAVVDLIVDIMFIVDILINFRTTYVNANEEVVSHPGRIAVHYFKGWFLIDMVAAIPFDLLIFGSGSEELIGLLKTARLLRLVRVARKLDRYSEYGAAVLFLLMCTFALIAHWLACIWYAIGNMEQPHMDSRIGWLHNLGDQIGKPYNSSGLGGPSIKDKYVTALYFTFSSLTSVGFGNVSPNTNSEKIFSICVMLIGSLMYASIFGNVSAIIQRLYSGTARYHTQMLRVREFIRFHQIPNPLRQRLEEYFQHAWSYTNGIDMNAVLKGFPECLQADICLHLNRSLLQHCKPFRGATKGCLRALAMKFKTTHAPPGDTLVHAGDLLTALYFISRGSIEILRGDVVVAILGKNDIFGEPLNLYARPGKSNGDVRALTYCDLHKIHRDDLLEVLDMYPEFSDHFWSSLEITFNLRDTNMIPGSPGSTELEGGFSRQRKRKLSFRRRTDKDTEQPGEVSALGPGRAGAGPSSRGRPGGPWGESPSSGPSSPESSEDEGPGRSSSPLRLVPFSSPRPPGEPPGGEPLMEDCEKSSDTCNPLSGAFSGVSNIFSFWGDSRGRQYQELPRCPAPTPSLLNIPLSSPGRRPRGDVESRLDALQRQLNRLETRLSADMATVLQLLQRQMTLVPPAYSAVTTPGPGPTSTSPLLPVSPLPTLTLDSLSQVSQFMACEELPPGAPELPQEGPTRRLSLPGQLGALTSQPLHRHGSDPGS
Chain of CYP2D6 (P10635 whole entry): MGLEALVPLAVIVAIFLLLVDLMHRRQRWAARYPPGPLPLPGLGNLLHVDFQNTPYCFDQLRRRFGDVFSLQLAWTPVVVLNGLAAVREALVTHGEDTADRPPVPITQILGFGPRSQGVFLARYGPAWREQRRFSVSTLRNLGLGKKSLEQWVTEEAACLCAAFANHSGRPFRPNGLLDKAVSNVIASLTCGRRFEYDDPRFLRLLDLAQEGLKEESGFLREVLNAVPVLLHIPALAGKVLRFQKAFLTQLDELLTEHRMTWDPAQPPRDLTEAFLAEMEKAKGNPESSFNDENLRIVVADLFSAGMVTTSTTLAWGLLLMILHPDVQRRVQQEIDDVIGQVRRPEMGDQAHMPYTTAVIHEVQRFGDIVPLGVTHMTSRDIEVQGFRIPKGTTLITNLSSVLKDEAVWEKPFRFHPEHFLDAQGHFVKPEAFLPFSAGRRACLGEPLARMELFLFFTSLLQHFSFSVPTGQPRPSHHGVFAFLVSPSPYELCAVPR
Chain of CYP3A4 (P08684 whole entry, canonical isoform): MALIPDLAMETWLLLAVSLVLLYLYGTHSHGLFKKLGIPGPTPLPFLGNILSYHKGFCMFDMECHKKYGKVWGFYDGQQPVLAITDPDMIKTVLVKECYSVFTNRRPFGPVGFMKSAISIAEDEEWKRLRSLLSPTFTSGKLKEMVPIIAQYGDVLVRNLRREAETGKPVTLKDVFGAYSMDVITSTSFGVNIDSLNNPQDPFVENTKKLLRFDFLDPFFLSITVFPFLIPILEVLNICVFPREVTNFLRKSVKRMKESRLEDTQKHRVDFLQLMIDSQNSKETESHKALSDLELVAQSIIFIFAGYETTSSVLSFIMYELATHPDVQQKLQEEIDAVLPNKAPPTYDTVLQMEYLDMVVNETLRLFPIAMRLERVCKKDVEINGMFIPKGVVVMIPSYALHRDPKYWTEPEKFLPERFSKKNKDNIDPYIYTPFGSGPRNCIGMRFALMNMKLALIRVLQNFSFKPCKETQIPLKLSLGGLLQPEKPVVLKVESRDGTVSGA
T1 sequence (Q9H244 whole entry): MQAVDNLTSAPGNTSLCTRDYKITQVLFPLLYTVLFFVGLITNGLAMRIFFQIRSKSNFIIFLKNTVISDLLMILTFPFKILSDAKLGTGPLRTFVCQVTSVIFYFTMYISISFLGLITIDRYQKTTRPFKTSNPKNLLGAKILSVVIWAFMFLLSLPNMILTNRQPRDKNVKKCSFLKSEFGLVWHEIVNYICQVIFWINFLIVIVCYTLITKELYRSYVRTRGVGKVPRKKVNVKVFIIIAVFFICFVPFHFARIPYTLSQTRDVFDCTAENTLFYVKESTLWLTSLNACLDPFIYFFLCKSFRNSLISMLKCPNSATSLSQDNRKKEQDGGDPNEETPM

Usually inhibition stands for the change of the read-out against control, counted positive when it falls. A lower inhibition goes with little suppression. As a reminder, the Ki is the dissociation constant of the complex between target and ligand, obtained from inhibition or displacement. For `CCCCCOC(=O)N1CCN(C(=O)[C@H](CCC(=O)O)NC(=O)c2cc(N3CCC(N4CCCC4)CC3)nc(-c3ccccc3)n2)CC1`, the fold change (FC) in [1] and in series [5] was above 340 each time. The Ratio IC50 on P2Y purinoceptor 12 [2] is 0.1; on P2Y purinoceptor 12 [7], 0.4. Also, the inhibition at 0.5 h, 3 µM at CYP3A4, against CYP2C9, against CYP1A2 and against CYP2D6 was below 25% throughout. Besides, the Stability in the series with Liver microsomes [3] and in the series on Liver microsomes [6] was above 80% each time. The Ki at P2Y purinoceptor 12 [4] came out at 1.5 nM. This compound gave an inhibition at 2 h, 10 µM on hERG (KCNH2) below 25%.

A word on the half-life: it is the time needed for the level to fall by half in the phase considered. `CCCCCOC(=O)N1CCN(C(=O)[C@H](CCC(=O)O)NC(=O)c2cc(N3CCC(OCCO)CC3)nc(-c3ccccc3)n2)CC1` displayed a half-life in series [8] of 30 min. For the same compound, the fold change (FC) in series [1] and in series [5] was above 340 throughout. Also, the Ratio IC50 stood at 0.4 on P2Y purinoceptor 12 [2] and 0.9 at P2Y purinoceptor 12 [7]. The inhibition at 0.5 h, 3 µM against CYP3A4, on CYP2C9, on CYP1A2 and at CYP2D6 was below 25% each time. Further, the Stability in the series on Liver microsomes [3] and in the series on Liver microsomes [6] was above 80% in each case. In addition, in [9], the Vd was determined as 0.8 L/kg. Also, the Ki on P2Y purinoceptor 12 [4] was determined as 0.71 nM. The compound also came in with an inhibition at 2 h, 10 µM at hERG (KCNH2) below 25%. The compound also returned a clearance in series [10] of 18 mL/min/kg.

`CCCCCOC(=O)N1CCN(C(=O)[C@H](CCC(=O)O)NC(=O)c2nc(-c3ccccc3)cc(N3CCC(C(=O)N4CCCC4)CC3)n2)CC1`: the fold change (FC) in [1] and in [5] was above 340 in each case. The Ratio IC50 was determined as 0.5 on P2Y purinoceptor 12 [2] and 1.8 at P2Y purinoceptor 12 [7]. Also, the Ki on P2Y purinoceptor 12 [4] was found to be 3.6 nM.

With `CCCCCOC(=O)N1CCN(C(=O)[C@H](CCC(=O)O)NC(=O)c2cc(OCC3CCNCC3)nc(-c3ccccc3)n2)CC1`, the fold change (FC) in series [1] and in series [5] was above 340 throughout. Moreover, the Ratio IC50 on P2Y purinoceptor 12 [2] worked out at 0.3; at P2Y purinoceptor 12 [7], 1.7. For the same compound, the Ki at P2Y purinoceptor 12 [4] was found to be 2.2 nM.

For `CCCCCOC(=O)N1CCN(C(=O)[C@H](CCC(=O)O)NC(=O)c2cc(N3CCC(C(N)=O)CC3)nc(-c3ccccc3)n2)CC1`, in [8], the half-life is 24 min. Moreover, the fold change (FC) in series [1] and in series [5] was above 340 in each case. Besides, the Ratio IC50 at P2Y purinoceptor 12 [2] is 0.1; on P2Y purinoceptor 12 [7], 0.7. Moreover, the inhibition at 0.5 h, 3 µM at CYP3A4, on CYP2C9, against CYP1A2 and against CYP2D6 was below 25% each time. Moreover, the Stability in the series on Liver microsomes [3] and in the series on Liver microsomes [6] was above 80% in each case. Further, the Vd in series [9] came to 2.4 L/kg. The Ki at P2Y purinoceptor 12 [4] was found to be 2 nM. In addition, the inhibition at 2 h, 10 µM at hERG (KCNH2) was below 25%. Further, the clearance in series [10] came to 68 mL/min/kg.

Regarding `CCCCOC(=O)N1CCN(C(=O)[C@H](CCC(=O)O)NC(=O)c2cc(N3CCC(CCOC)CC3)nc(-c3ccccc3)n2)CC1`, the fold change (FC) in series [1] and in series [5] was above 340 in each case. Besides, the Ratio IC50 at P2Y purinoceptor 12 [2] worked out at 0.5; on P2Y purinoceptor 12 [7] it was 2.1. For the same compound, the inhibition constant Ki at P2Y purinoceptor 12 [4] turned out to be 2 nM.

For the compound `CCCCOC(=O)N1CCN(C(=O)[C@H](CCC(=O)O)NC(=O)c2cc(OCC3CCN(C)CC3)nc(-c3ccccc3)n2)CC1`, the fold change (FC) in [1] and in series [5] was above 340 each time. Also, the Ratio IC50 on P2Y purinoceptor 12 [2] stood at 0.9; on P2Y purinoceptor 12 [7] it was 3.7. Also, on P2Y purinoceptor 12 [4], the Ki is 15 nM.

On to `CCCCCOC(=O)N1CCN(C(=O)[C@H](CCC(=O)O)NC(=O)c2cc(N3CC(O)C3)nc(-c3ccccc3)n2)CC1`, for which the fold change (FC) in series [1] and in series [5] was above 340 each time. Also, the Ratio IC50 is 0.8 on P2Y purinoceptor 12 [2] and 4.6 at P2Y purinoceptor 12 [7]. Moreover, on P2Y purinoceptor 12 [4], the Ki was determined as 2.5 nM.
